An excerpt weighted towards active compounds, which were near 5.9% of everything screened.
Jurkat tox 60K = cytotoxicity toward Jurkat cells; Jurkat E6.1 viability, ATP luminescence, 48 h; inhibition, % at 4 µM; actives 1.2% (n = 56,000);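 active means inhibition above the mean inhibition of all tested compounds plus 3 SD, cut at about 28% in these data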
PTK2B oligo ant = Pyk2 (human) oligomerization antagonism; z-score (the deposit names both 25 µM and 10 µM); Q293 cells, Pyk2 FERM NanoBiT luminescence; active compounds read low; Q14289; actives 0.83% (n = 99,000); AID 1347419;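 active means Z-score of -3 or lower, scaled per plate to the spread of control and sample wells; inactive means z-score above -3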;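 further: negative z-score means lost luminescence so less FERM oligomerization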
Target sequence (Q14289 whole entry, looked up): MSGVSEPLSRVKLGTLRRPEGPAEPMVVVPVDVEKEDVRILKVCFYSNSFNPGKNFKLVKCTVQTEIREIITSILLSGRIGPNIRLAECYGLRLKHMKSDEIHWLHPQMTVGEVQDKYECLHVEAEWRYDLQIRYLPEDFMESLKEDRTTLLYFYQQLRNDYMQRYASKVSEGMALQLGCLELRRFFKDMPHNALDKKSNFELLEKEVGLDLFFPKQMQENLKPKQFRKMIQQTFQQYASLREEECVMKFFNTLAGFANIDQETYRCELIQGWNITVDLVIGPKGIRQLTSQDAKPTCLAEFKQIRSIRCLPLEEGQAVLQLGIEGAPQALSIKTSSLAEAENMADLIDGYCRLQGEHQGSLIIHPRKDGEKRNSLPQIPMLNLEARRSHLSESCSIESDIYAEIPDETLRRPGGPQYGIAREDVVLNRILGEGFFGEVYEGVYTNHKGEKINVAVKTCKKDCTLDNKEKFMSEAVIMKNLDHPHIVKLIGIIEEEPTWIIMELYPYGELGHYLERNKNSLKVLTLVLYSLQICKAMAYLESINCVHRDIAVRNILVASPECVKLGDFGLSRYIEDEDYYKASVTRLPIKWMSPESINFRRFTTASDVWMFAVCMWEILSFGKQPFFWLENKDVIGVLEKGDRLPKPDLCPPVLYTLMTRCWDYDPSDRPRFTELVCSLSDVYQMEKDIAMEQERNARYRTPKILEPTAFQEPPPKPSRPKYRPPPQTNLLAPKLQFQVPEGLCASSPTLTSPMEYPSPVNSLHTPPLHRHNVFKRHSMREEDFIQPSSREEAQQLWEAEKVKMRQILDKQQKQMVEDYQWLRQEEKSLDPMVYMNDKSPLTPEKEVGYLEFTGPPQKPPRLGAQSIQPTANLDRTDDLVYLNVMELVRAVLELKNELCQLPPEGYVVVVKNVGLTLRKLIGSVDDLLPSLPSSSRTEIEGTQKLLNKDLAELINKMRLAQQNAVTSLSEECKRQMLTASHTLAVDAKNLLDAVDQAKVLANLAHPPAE
HUVEC prolif 384 = inhibitors of human endothelial cell proliferation | HUVEC proliferation, CellTiter-Glo luminescence, 72 h; active compounds read low | viability, % at 10 µM (by protocol) | actives 1.1% (n = 86,000);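 active means viability at or below 30%; inactive means viability above 30%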;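 further: 100% = median luminescence of DMSO-only cell control wells on each plate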
H69AR inhibit = growth inhibitors of human H69AR lung tumor cells | viability, % at 10 µM | AID 598 | actives 6% (n = 85,000) | H69AR lung tumor viability, ATP luminescence, 72 h; active compounds read low;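 active means viability at or below 40%; inactive means viability above 40%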;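 further: multidrug resistant small cell line overexpressing MRP-1 efflux transporter; 100% = mean luminescence of untreated control wells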
MT1-MMP txn act = activates MT1-MMP transcription; HT1080 MT1-MMP promoter luciferase reporter, luminescence, overnight; active compounds read high; activation factor at 10 µM; actives 0.16% (n = 86,000); AID 750;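 active means activation factor of at least 2 for MT1-MMP transcription at 10 µM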
Fibroblast inh = blocks proliferation of human lung fibroblasts | LL 47 human lung fibroblast viability, ATP luminescence; active compounds read low | viability, % at 10 µM | actives 1.1% (n = 85,000);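 active means viability at or below 50% in the single dose screen; inactive means viability above 50%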;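 further: compound exposure lasted 72 h before the ATP readout; 100% = median luminescence of untreated cell-only wells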
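Material: human LL 47 lung fibroblast cells; quantity: 1,150 cells/well; medium: IMEM plus 15% FBS; doses: 0.1% DMSO in all compound wells; timing: overnight attachment after seeding, then 72 h compound exposure at 37 °C; detection: CellTiter-Glo luminescence; measure: % viability of median cell-only signal; controls: cell-only wells, no compound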
* marks the source's active call; other numbers are inactive results; x = not tested or not shown.

SMILES | Jurkat tox 60K | PTK2B oligo ant | HUVEC prolif 384 | H69AR inhibit | MT1-MMP txn act | Fibroblast inh
C#CCn1c(S(=O)(=O)Cc2ccc(C)cc2)nc(-c2ccccc2)c1-c1ccccc1 | x | -3.4* | x | x | x | x
COc1cccc(-c2nc(CS(=O)(=O)CC(=O)Nc3c(C)cccc3C)c(C)o2)c1 | -7 | x | 79 | 14* | 1.1 | 92
CCOC(=O)/C(=N\Nc1ccc(Cl)cc1)c1csc(Nc2ccccc2)n1 | x | 0.82 | x | x | x | x
Clc1ccc(-n2nnnc2Sc2ncnc3sccc23)cc1 | 66* | -1.7 | 4.6* | 2.0* | 1 | 48*
CN(CCNC(=O)c1cc2c(=O)n(C)c3ccccc3c2n1C)Cc1ccccc1 | -1 | x | 50 | 37* | 1 | 73
CCCCNC(=O)Cc1coc2ccc3ccccc3c12 | x | -1.1 | 91 | 79 | 1.1 | 98
Cc1onc(-c2ccccc2)c1C(=O)Nc1nc2c(s1)C(=O)CC(C)(C)C2 | x | -3.8* | 99 | 90 | 1.1 | 105
Cn1cc(S(=O)(=O)Cc2ccc(F)cc2)c2ccccc21 | 4 | x | x | x | 0.9 | x
CCSC1=N/C(=C\c2ccc(C(=O)O)cc2)C(=O)S1 | 4 | -0.12 | 91 | 82 | 1.2 | 100
CCn1c(CNc2nc3ccccc3n2C(C)C)nc2ccccc21 | x | 1.4 | 92 | 87 | 1.1 | 87
CCCc1nc(SCC(=O)N2CCc3ccccc32)c2c(=O)n(C)c(=O)n(C)c2n1 | -2 | x | 97 | 57 | 1.1 | 74
CCCCCNc1nc(NCCCO)c(C#N)c2c1CN(C)CC2 | x | -0.15 | 92 | 79 | 1.3 | 97
COC(=O)N/N=C/c1cc(Cl)cc(Cl)c1OCc1ccc(F)cc1 | x | -0.99 | x | x | x | x
Cc1nc(N)c(C#N)c(-c2ccccc2)c1C | -1 | 0.17 | 79 | 83 | 1 | 104
CCN1C2=C(C(=O)CCC2)C(c2ccc(O)cc2)C2=C1CCCC2=O | -3 | 0.62 | 108 | 103 | 1.1 | 108
O=C(CSc1nc2c(c(=O)n1-c1ccc(Br)cc1)SCC2)NCc1ccco1 | x | 0.05 | 85 | 77 | x | 101
CCC(C)N(NC(C)=O)c1nc(Cl)nc(NC(C)C)n1 (centres undefined) | x | 1.3 | x | x | x | x
CCC(=O)O[C@@H]1CC(=O)O[C@H](C)CC=CC=C[C@@H](O)[C@H](C)C[C@H](CC=O)[C@H](O[C@H]2O[C@H](C)[C@@H](O[C@H]3C[C@@](C)(O)[C@@H](OC(=O)CC)[C@H](C)O3)[C@H](N(C)C)[C@H]2O)[C@H]1OC | x | x | 110 | 94 | 1 | 102
Cc1cc(N(C)Cc2ccccc2)nc(-c2ccccc2)n1 | x | -0.5 | 63 | 24* | x | 80
CCOC(=O)c1c(NC(=O)CSc2nc(C)cc(C)c2C#N)sc(C(C)=O)c1C | -4 | -0.51 | 38 | 19* | 1 | 59
COCCn1c(N)c(C(=O)NCC2CCCO2)c2nc3ccccc3nc21 (centres undefined) | x | 0.43 | 72 | 58 | 1.1 | 91
CC(=O)Nc1ccc(OCC(O)CN2CCN(Cc3ccccc3)CC2)cc1 (centres undefined) | -4 | -0.42 | 94 | 89 | 1.2 | 104
CC1CCN(S(=O)(=O)c2ccc3c(c2)oc(=O)n3CC(=O)N2CCc3ccccc3C2)CC1 | x | x | 92 | 18* | x | 86
CC1=NOC(=O)/C1=C\c1ccc(-c2cccc(Cl)c2)o1 | x | -0.6 | 42 | 1.1* | 1.3 | 8.0*
Cc1ccc(-n2ncc3c(NCCCOC(C)C)ncnc32)c(C)c1 | x | -0.96 | 97 | 37* | 1.3 | 98
SMILES | Jurkat tox 60K | PTK2B oligo ant | HUVEC prolif 384 | H69AR inhibit | MT1-MMP txn act | Fibroblast inh
CCOC(=O)C1=C(C)NC(=O)NC1c1ccccc1OCc1c(F)cccc1Cl (centres undefined) | x | -2.8 | 100 | 92 | 1 | 102
CCCOC(=O)C1=C(C)NC2=C(C(=O)CCC2)C1c1cccs1 (centres undefined) | -1 | -2.7 | 99 | 92 | 1.1 | 105
Cc1ccc2nc(NC(=O)CN(C)S(=O)(=O)c3ccc(Br)s3)sc2c1 | x | -0.65 | 57 | 21* | x | 97
CCOC(=O)c1c(NC(=O)CN2CCCCC2)sc2c1CCCC2O (centres undefined) | 11 | x | 73 | 20* | 1.1 | 92
O=C(C1c2ccccc2Oc2ccccc21)N1CCN(c2ccc(Cl)cc2)CC1 | x | -0.86 | 82 | 39* | 1.2 | 87
COc1ccc(Br)cc1C1NC(=O)c2c(sc3c2CCN(C)C3)N1 (centres undefined) | 5 | 1.3 | 86 | 56 | 1.1 | 102
COC(=O)C1=C(COc2ccccc2)NC(=O)NC1c1ccc(Cl)cc1 (centres undefined) | x | x | x | x | 1.1 | x

Screening data from PubChem BioAssay.
